Experimental data published in BindingDB's records for doi:10.1021/jm970159v (National Taiwan University, 1998).

Columns and labels:
D(3) dopamine receptor = D(3) dopamine receptor (Homo sapiens, UniProt P35462); assay: Compound is evaluated for binding affinity towards recombinant human Dopamine receptor D3 using [3H]spiperone in CHO cells at 10 uM
In short: (§1)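 Single-concentration screen at 10 µM in contract radioligand binding assays. Records whether inhibition of specific radioligand binding stayed below 50%.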

Histamine H1 receptor = Histamine H1 receptor (Cavia porcellus, UniProt P31389); assay: Compound is evaluated for binding affinity towards Histamine H1 receptor using [3H]pyrilamine in guinea pig lung at 10 uM; in short: as §1
Histamine H1 receptor, sequence (P31389 whole entry): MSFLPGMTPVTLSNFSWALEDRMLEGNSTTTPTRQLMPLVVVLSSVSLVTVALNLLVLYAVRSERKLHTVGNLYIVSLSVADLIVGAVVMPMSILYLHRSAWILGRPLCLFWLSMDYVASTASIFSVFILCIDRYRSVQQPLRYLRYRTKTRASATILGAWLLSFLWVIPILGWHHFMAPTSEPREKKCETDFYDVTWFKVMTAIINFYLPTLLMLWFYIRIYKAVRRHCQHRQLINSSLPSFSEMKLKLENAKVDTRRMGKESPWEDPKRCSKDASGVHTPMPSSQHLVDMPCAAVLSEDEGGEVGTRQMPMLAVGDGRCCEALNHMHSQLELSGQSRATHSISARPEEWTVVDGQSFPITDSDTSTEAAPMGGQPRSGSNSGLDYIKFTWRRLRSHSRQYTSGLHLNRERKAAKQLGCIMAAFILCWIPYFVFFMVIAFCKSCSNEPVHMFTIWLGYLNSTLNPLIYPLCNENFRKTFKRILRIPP

[1] = target: Sigma non-opioid intracellular receptor 1 (Cavia porcellus) (UniProt Q60492); assay: Compound is evaluated for binding affinity towards Sigma receptor using [3H]pentazocine in guinea pig brain
Sigma non-opioid intracellular receptor 1 (Cavia porcellus), sequence (Q60492 whole entry, looked up): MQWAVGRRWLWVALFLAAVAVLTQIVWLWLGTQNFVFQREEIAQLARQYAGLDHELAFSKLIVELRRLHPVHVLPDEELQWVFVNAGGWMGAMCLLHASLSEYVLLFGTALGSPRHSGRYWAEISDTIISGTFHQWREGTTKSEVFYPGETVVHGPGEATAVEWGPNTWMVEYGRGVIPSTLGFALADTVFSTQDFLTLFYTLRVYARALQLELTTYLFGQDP

D(3) dopamine receptor, sequence (P35462 as listed by the source): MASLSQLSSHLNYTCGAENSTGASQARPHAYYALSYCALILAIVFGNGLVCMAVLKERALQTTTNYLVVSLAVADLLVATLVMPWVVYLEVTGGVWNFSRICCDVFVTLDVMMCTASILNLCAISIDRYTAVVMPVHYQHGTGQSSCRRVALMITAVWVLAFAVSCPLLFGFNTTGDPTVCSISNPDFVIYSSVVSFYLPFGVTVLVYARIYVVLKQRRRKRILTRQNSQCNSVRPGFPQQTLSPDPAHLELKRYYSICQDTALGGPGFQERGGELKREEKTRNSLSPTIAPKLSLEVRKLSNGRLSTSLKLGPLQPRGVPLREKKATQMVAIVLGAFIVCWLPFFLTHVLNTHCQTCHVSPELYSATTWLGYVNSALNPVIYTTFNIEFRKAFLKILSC

| Ki (D(3) dopamine receptor) | Ki (Histamine H1 receptor) | Ki [1] | Structure (SMILES) |
| --- | --- | --- | --- |
| > 10 µM | > 10 µM | – | COc1ccccc1N1CCN(C[C@H]2CN=C3c4ccccc4N=C(SC)N32)CC1 |
| – | – | 0.743 µM | COc1ccccc1N1CCN(Cc2cn3c(=O)[nH]c4ccccc4c3n2)CC1 [2-[4-(2-Methoxy-phenyl)-piperazin-1-ylmethyl]-6H-imidazo[1,2-c]quinazolin-5-one] |
| – | – | > 6.27 µM | COc1ccccc1N1CCN(CC2CN=C3c4ccccc4NC(=O)N32)CC1 (stereo not drawn) [3-[4-(2-Methoxy-phenyl)-piperazin-1-ylmethyl]-2,6-dihydro-3H-imidazo[1,2-c]quinazolin-5-one] |
| – | – | 1.5 µM | Oc1nc2ccccc2c2ncc(CN3CCN(c4ccccc4Cl)CC3)n12 [3-[4-(2-Chloro-phenyl)-piperazin-1-ylmethyl]-6H-imidazo[1,2-c]quinazolin-5-one] |
| – | – | 6.52 µM | COc1ccccc1N1CCN(Cc2cnc3c4ccccc4nc(O)n23)CC1 [3-[4-(2-Methoxy-phenyl)-piperazin-1-ylmethyl]-6H-imidazo[1,2-c]quinazolin-5-one] |
| – | – | 4 µM | COc1ccccc1N1CCN(CC2CN3C(=O)Nc4ccccc4C3=N2)CC1 (stereo not drawn) [2-[4-(2-Methoxy-phenyl)-piperazin-1-ylmethyl]-2,6-dihydro-3H-imidazo[1,2-c]quinazolin-5-one] |
| – | – | > 10 µM | COc1ccccc1N1CCN(CCn2c(=O)[nH]c3ccccc3c2=O)CC1 [3-{2-[4-(2-Methoxy-phenyl)-piperazin-1-yl]-ethyl}-1H-quinazoline-2,4-dione] |
